{"source": "ChEMBL document CHEMBL1671655", "about": "“Anidulafungin is fungicidal and exerts a variety of postantifungal effects against Candida albicans, C. glabrata, C. parapsilosis, and C. krusei isolates” (2009)", "key": {"[1]": {"tested_on": "Candida parapsilosis", "assay": "Fungicidal activity against Candida parapsilosis isolate S assessed as log reduction in bacterial count at MIC after drug exposure for 1 hr followed by washout measured after 48 hrs in the absence of drug by PAFE study", "type": "functional", "settings": "Lodderomyces parapsilosis", "outline": "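Inoculum about 1 x 10^5 to 5 x 10^5 CFU/ml in RPMI 1640 (MOPS, pH 7.0) with drug, shaken at 35°C for 1 h. Cells were then washed and centrifuged at 1,400 x g for 10 min (3 cycles) and resuspended in warm drug-free RPMI. Samples plated on SDA at 0, 2, 4, 8, 12, 24 and 48 h; CFU counted after 48 h at 35°C. Run twice per isolate; means.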"}, "[2]": {"tested_on": "Candida parapsilosis", "assay": "Increase in susceptibility to calcofluor white in Candida parapsilosis isolate 1 assessed as cell wall damage at 16 times MIC after 1 hr relative to control", "type": "functional, organism-based", "outline": "(§1)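 Candida given a 1-h anidulafungin pulse in MOPS-buffered RPMI 1640 (pH 7.0) at 35°C, washed three times by centrifugation, and regrown drug-free. Cells collected 8 h later, grown in YPD with 1% glucose to exponential phase, and set to OD599 0.1. Undiluted culture and 10-fold dilutions (4 µl) spotted on YPD plates with calcofluor white, then 30°C for 72 h. Triplicate; compared with no-drug cells.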"}, "[3]": {"tested_on": "Pichia kudriavzevii", "assay": "Increase in susceptibility to SDS in Candida krusei isolate ATCC 6258 assessed as cell wall damage at MIC after 1 hr relative to control", "type": "functional, organism-based", "outline": "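Cells recovered 8 h after a 1-h drug exposure were grown in YPD with 1% glucose to exponential phase and adjusted to OD599 0.1. Undiluted culture and 10-fold serial dilutions were spotted onto YPD plates containing SDS (0.01 to 0.04%), then incubated 72 h at 30°C. Growth compared with unexposed control cells; triplicate.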"}, "[4]": {"tested_on": "Candida parapsilosis", "assay": "Inhibition of Candida parapsilosis isolate A adherence to human buccal epithelial cells at 4 times MIC after 1 hr by adherence assay relative to control", "type": "functional, Epithelial cell", "outline": "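Candida collected 8 h after a 1-h 4x MIC pulse and washout were grown on SDA for 24 h at 35°C. Buccal epithelial cells were pooled from three donors and washed in PBS. Cells (1 x 10^5/ml) were mixed 1:1 by volume with Candida (1 x 10^6/ml) and shaken 1 h at 37°C. Mixtures were filtered, washed, and Gram-stained, and Candida were counted per 100 epithelial cells. Run in duplicate on ≥2 occasions; Student's t test against unexposed controls.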"}, "[5]": {"tested_on": "Candida albicans", "assay": "Fungicidal activity against Candida albicans isolate 2 assessed as log reduction in bacterial count at 16 times MIC after drug exposure for 1 hr followed by washout measured after 48 hrs in the absence of drug by PAFE study", "type": "functional", "outline": "(§2)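 Starting inoculum ~1 x 10^5 to 5 x 10^5 CFU/ml in MOPS-buffered RPMI 1640 (pH 7.0) with drug at multiples of the CLSI M27-A3 MIC. After 1 h at 35°C, cells washed and centrifuged three times at 1,400 x g for 10 min, then resuspended in warm drug-free RPMI. Shaken at 35°C and plated on SDA at 0–48 h; CFU counted after 48 h. Run twice per isolate; means.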"}, "[6]": {"tested_on": "Candida parapsilosis", "assay": "Increase in susceptibility to calcofluor white in Candida parapsilosis isolate 1 assessed as cell wall damage at 4 times MIC after 1 hr relative to control", "type": "functional, organism-based", "outline": "as §1"}, "[7]": {"tested_on": "Nakaseomyces glabratus", "assay": "Fungicidal activity against Candida glabrata isolate 3 assessed as log reduction in bacterial count at 4 times MIC after 48 hrs by time-kill analysis", "type": "functional", "settings": "isolate 3, 48 h", "outline": "(§3)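 Isolates subcultured twice on SDA, suspended to 0.5 McFarland, giving ~1 x 10^5 to 5 x 10^5 CFU/ml in MOPS-buffered RPMI 1640 (pH 7.0) with or without drug at multiples of MIC (MIC by CLSI M27-A3). Tubes shaken at 35°C with continuous drug. Sampled at 0–48 h, diluted 10-fold and plated on SDA; CFU counted after 48 h at 35°C. Run twice per isolate; means.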"}, "[8]": {"tested_on": "Nakaseomyces glabratus", "assay": "Fungicidal activity against Candida glabrata isolate 2 assessed as log reduction in bacterial count at 4 times MIC after 48 hrs by time-kill analysis", "type": "functional", "settings": "isolate 2, 48 h", "outline": "as §3"}, "[9]": {"tested_on": "Nakaseomyces glabratus", "assay": "Antifungal activity against Candida glabrata isolate 1 assessed as cell wall damage at MIC by Transmission electron microscopy", "type": "functional, organism-based", "outline": "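Cells recovered 8 h after a 1-h drug exposure were grown on SDA for 24 h at 35°C. Colonies fixed at 4°C in 0.1 M cacodylate (pH 7.2) with 2% glutaraldehyde and 2% paraformaldehyde, ethanol-dehydrated and embedded in Lowicryl K4M. Thin sections examined by transmission EM.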"}, "[10]": {"tested_on": "Nakaseomyces glabratus", "assay": "Antifungal activity against Candida glabrata isolate 1 assessed as time period for bacterial growth inhibition at 16 times MIC after 1 hr drug exposure", "type": "functional", "outline": "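Inoculum of about 1 x 10^5 to 5 x 10^5 CFU/ml in MOPS-buffered RPMI (pH 7.0), shaken at 35°C and exposed to drug for 1 h. Cells then washed and centrifuged three times and resuspended in drug-free warm RPMI. Samples plated on SDA at 0, 2, 4, 8, 12, 24 and 48 h, with CFU counted after 48 h at 35°C. Run twice per isolate; values are means.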"}, "[11]": {"tested_on": "Nakaseomyces glabratus", "assay": "Antifungal activity against Candida glabrata isolate 1 coincubated with mouse J774 macrophages assessed as macrophage induced bacterial cell killing at 4 times MIC (reference value: 12 +/- 10 %)", "type": "functional"}, "[12]": {"tested_on": "Candida parapsilosis", "assay": "Fungicidal activity against Candida parapsilosis isolate S assessed as log reduction in bacterial count at MIC after 48 hrs by time-kill analysis", "type": "functional", "settings": "Lodderomyces parapsilosis", "outline": "(§4)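 Isolates subcultured twice on SDA, then suspended to 0.5 McFarland and diluted into RPMI 1640 (MOPS, pH 7.0) with or without anidulafungin, giving about 1 x 10^5 to 5 x 10^5 CFU/ml. Tubes were shaken at 35°C. Samples were taken at 0, 2, 4, 8, 12, 24 and 48 h, serially diluted 10-fold, plated on SDA, and CFU counted after 48 h at 35°C. Each isolate was run twice; mean values.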"}, "[13]": {"tested_on": "Candida albicans", "assay": "Fungicidal activity against Candida albicans isolate S assessed as log reduction in bacterial count at MIC after drug exposure for 1 hr followed by washout measured after 48 hrs in the absence of drug by PAFE study", "type": "functional", "outline": "as §2"}, "[14]": {"tested_on": "Candida albicans", "assay": "Increase in susceptibility to calcofluor white in Candida albicans isolate 1 assessed as cell wall damage at MIC after 1 hr relative to control", "type": "functional, organism-based", "outline": "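Cells recovered 8 h after a 1-h drug exposure were grown to exponential phase in YPD with 1% glucose and adjusted to OD599 0.1. Undiluted and 10-fold serially diluted cultures were spotted onto YPD plates containing calcofluor white, then incubated at 30°C for 72 h. Growth compared with no-drug control cells; triplicate.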"}, "[15]": {"tested_on": "Candida parapsilosis", "assay": "Fungicidal activity against Candida parapsilosis isolate A assessed as log reduction in bacterial count at 4 times MIC after 48 hrs by time-kill analysis", "type": "functional", "settings": "Lodderomyces parapsilosis", "outline": "as §4"}, "[16]": {"tested_on": "Candida albicans", "assay": "Fungicidal activity against Candida albicans isolate 2 assessed as log reduction in bacterial count at 4 times MIC after drug exposure for 1 hr followed by washout measured after 48 hrs in the absence of drug by PAFE study", "type": "functional", "outline": "as §2"}}, "note": "Calls of active or inactive are those of the source. The rule behind the calls is not given here. Starred links: 1 amine or outer side, 2 acyl side, 3 side chain; linkers in the order of their positions; H or OH if unused. Positions of bridges follow the written chain, without caps; N, C: chain ends. Non-standard residues stand in square brackets, D forms with d. Residues, ends and D or L forms follow the SMILES beside them. *: point of attachment. pTerphenylCO(4''-OnC5H11) = CCCCCOc1ccc(-c2ccc(-c3ccc(C(=O)*)cc3)cc2)cc1; Orn(4R-OH,5R-OH) = O=C([C@H](C[C@@H](O)[C@@H](O)N[*:3])N[*:1])[*:2]; hTyr(3S-OH,4S-OH) = N[C@H](C(=O)O)[C@H](O)[C@@H](O)c1ccc(O)cc1; Pro(3S-OH,4S-Me) = C[C@H]1CN[C@H](C(=O)O)[C@H]1O; Hyp = O=C(O)[C@@H]1C[C@@H](O)CN1"}
{"smiles": "CCCCCOc1ccc(-c2ccc(-c3ccc(C(=O)N[C@H]4C[C@@H](O)[C@@H](O)NC(=O)[C@@H]5[C@@H](O)[C@@H](C)CN5C(=O)[C@H]([C@@H](C)O)NC(=O)[C@H]([C@H](O)[C@@H](O)c5ccc(O)cc5)NC(=O)[C@@H]5C[C@@H](O)CN5C(=O)[C@H]([C@@H](C)O)NC4=O)cc3)cc2)cc1", "note": "[ANIDULAFUNGIN] ({pTerphenylCO(4''-OnC5H11)}-[Orn(4R-OH,5R-OH)]T[Hyp][hTyr(3S-OH,4S-OH)]T[Pro(3S-OH,4S-Me)]; lactam 1-C)", "values": [{"measurement": "log reduction", "setting": "[1]", "value": 0.41}, {"measurement": "Activity", "setting": "[2]", "value": "Active"}, {"measurement": "Activity", "setting": "[3]", "value": "Active"}, {"measurement": "inhibition (INH)", "setting": "[4]", "value": 69, "unit": "%"}, {"measurement": "log reduction", "setting": "[5]", "value": 1.55}, {"measurement": "Activity", "setting": "[6]", "value": "Active"}, {"measurement": "log reduction", "setting": "[7]", "value": 2.76, "unit": "log CFU/ml"}, {"measurement": "log reduction", "setting": "[8]", "value": 1.87, "unit": "log CFU/ml"}, {"measurement": "Activity", "setting": "[9]", "value": "Active"}, {"measurement": "Time", "setting": "[10]", "value": 8, "unit": "h"}, {"measurement": "inhibition (INH)", "setting": "[11]", "value": 33, "unit": "%"}, {"measurement": "log reduction", "setting": "[12]", "value": 1.32, "unit": "log CFU/ml"}, {"measurement": "log reduction", "setting": "[13]", "value": 1.59, "unit": "log CFU/ml"}, {"measurement": "Activity", "setting": "[14]", "value": "Active"}, {"measurement": "log reduction", "setting": "[15]", "value": 3.19, "unit": "log CFU/ml"}, {"measurement": "log reduction", "setting": "[16]", "value": 1.24}]}
